In ChEMBL document CHEMBL4342410, “Design and Discovery of N-(3-(2-(2-Hydroxyethoxy)-6-morpholinopyridin-4-yl)-4-methylphenyl)-2-(trifluoromethyl)isonicotinamide, a Selective, Efficacious, and Well-Tolerated RAF Inhibitor Targeting RAS Mutant Cancers: The Path to the Clinic” (J Med Chem, 2020):

Assays:
[1] = Apparent permeability across basolateral to apical side in human Caco2 cells at pH 7.4 by LC/MS/MS analysis; type: ADME, cell-based; conditions: Caco-2, pH 7.4
[2] = Stimulation of BRAF-CRAF dimerization in human HCT116 cells measured after 2 hrs by NanoBit luciferase complementation assay; type: cell-based; conditions: read-out: EC50
[3] = target: Epithelial discoidin domain-containing receptor 1 (Homo sapiens) (UniProt Q08345); test: Binding affinity to wild-type human partial length DDR1 (R565 to V876 residues) expressed in bacterial expression system at 1 uM by Kinomescan method relative to control
Sequence of Epithelial discoidin domain-containing receptor 1 (Homo sapiens) (Q08345 whole entry, the tested form may be a part): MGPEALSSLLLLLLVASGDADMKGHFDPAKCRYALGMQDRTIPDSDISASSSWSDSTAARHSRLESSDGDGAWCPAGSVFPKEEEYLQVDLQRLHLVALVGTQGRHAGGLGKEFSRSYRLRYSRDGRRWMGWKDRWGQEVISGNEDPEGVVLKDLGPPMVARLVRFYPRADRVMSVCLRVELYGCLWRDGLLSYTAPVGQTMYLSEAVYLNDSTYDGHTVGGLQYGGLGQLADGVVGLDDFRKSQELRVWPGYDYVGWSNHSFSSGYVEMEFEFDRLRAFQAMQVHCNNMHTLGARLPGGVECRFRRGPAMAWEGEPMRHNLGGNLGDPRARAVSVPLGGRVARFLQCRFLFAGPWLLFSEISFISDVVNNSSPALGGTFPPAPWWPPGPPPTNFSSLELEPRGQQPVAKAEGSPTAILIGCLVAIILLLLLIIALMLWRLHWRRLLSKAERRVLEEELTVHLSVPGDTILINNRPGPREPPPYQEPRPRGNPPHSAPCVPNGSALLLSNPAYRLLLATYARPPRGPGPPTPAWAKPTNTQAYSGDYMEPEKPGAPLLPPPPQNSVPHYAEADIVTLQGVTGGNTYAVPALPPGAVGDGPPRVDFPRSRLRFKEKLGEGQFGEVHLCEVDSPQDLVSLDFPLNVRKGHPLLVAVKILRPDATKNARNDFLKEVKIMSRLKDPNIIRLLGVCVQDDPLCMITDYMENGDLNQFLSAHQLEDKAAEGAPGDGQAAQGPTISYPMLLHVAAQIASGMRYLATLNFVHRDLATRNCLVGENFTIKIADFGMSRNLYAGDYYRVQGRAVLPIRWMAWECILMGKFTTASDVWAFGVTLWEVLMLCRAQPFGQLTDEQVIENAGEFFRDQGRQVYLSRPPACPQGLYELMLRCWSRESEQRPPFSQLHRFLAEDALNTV
Procedure, shortened: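 KINOMEscan competition binding panel of about 456 kinases, compound tested at 1 μM. Activity is given as % of control = [(test signal − positive control signal)/(negative control signal − positive control signal)] × 100.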

[4] = target: Serine/threonine-protein kinase B-raf (Homo sapiens, UniProt P15056); test: Binding affinity to wild-type human partial length BRAF (S429 to E741 residues) expressed in mammalian expression system by Kinomescan method
Sequence of Serine/threonine-protein kinase B-raf (P15056 whole entry, the tested form may be a part): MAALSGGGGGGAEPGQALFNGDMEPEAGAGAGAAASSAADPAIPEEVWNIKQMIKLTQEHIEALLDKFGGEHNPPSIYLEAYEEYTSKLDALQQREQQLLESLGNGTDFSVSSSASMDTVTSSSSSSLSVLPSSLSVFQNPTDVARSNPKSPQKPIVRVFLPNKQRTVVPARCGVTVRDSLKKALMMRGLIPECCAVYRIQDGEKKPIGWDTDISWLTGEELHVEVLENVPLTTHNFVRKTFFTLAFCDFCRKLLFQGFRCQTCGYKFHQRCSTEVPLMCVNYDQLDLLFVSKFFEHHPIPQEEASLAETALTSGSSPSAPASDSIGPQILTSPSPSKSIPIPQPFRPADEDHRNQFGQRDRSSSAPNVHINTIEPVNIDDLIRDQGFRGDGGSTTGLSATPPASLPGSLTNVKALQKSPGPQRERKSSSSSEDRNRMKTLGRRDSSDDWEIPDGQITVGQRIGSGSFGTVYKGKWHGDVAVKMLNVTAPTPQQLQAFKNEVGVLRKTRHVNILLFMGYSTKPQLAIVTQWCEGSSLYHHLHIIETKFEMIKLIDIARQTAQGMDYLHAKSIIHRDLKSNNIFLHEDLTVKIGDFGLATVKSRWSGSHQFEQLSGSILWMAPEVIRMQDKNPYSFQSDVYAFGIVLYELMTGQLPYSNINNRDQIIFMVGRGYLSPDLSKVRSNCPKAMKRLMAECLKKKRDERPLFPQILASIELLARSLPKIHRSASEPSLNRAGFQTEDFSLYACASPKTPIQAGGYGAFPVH

[5] = target: RAF proto-oncogene serine/threonine-protein kinase (Homo sapiens, UniProt P04049); test: Binding affinity to wild-type human partial length CRAF (I330 to T640 residues) expressed in bacterial expression system by Kinomescan method
Sequence of RAF proto-oncogene serine/threonine-protein kinase (P04049 whole entry, the tested form may be a part): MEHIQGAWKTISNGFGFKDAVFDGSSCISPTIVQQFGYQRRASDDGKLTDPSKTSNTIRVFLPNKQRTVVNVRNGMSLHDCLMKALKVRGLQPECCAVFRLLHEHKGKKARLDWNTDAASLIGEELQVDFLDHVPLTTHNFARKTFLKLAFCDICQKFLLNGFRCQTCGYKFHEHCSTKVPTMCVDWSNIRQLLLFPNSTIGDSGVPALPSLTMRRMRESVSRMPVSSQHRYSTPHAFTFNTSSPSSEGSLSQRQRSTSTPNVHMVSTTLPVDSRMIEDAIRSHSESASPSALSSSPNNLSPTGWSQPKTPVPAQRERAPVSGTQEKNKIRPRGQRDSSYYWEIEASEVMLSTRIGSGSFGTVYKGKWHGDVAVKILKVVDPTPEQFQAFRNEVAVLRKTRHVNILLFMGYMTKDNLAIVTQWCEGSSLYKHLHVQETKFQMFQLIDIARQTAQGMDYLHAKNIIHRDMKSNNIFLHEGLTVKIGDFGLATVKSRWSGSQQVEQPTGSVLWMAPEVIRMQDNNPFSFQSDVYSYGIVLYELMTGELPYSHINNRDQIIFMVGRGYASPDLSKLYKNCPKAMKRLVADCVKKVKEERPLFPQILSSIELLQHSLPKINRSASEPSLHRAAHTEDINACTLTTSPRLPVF

[6] = target: T1, Discoidin domain-containing receptor 2 (Homo sapiens, UniProt Q16832); test: Binding affinity to wild-type human partial length DDR2 (V555 to E855 residues) expressed in mammalian expression system by Kinomescan method
T1 sequence (Q16832 whole entry): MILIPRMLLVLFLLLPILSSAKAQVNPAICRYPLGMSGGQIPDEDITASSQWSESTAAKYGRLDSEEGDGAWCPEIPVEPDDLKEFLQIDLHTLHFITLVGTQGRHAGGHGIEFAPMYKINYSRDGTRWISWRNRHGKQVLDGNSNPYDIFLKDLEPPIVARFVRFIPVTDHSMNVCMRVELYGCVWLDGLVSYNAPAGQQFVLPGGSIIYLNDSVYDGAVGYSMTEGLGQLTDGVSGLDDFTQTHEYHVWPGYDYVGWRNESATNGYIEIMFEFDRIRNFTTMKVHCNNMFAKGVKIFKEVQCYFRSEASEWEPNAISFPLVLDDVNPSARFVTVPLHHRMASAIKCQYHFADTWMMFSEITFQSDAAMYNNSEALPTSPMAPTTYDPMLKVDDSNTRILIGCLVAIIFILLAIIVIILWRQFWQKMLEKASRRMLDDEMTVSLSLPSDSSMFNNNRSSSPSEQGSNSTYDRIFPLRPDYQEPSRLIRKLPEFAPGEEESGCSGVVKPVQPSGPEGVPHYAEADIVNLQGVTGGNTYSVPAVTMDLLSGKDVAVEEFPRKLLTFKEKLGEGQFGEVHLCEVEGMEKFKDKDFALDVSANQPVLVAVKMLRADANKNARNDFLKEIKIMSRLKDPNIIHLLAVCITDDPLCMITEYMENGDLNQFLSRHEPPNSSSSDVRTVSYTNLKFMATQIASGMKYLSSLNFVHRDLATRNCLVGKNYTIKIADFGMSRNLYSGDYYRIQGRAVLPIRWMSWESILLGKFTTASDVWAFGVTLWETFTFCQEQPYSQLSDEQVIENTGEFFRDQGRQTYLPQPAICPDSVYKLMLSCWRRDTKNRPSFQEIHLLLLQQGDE

[7] = Cmax in rat at 4 mg/kg, po; type: ADME, organism-based; set-up: dose 4 mg/kg, route oral; conditions: in vivo
[8] = AUC (infinity) in mouse at 4 mg/kg, po; type: ADME, organism-based; set-up: dose 4 mg/kg, route oral, time infinity; conditions: in vivo
[9] = Clearance in mouse at 2 mg/kg, iv or 4 mg/kg, po; type: ADME, organism-based; conditions: in vivo
[10] = Clearance in rat at 2 mg/kg, iv or 4 mg/kg, po; type: ADME, organism-based; conditions: in vivo
[11] = Clearance in dog at 0.2 mg/kg, iv or 0.4 mg/kg, po; type: ADME, organism-based, Canis lupus familiaris; conditions: in vivo
[12] = Volume of distribution at steady state in mouse at 2 mg/kg, iv or 4 mg/kg, po; type: ADME, organism-based; conditions: in vivo, read-out: Vdss
[13] = Time at which free plasma concentration stays above in vitro IC50 for CRAF in human Calu6 cells assessed as reduction MEK phosphorylation in nude rat xenografted with human Calu6 cells harboring KRAS Q61K mutant at 150 mg/kg, po; type: ADME, organism-based; conditions: in vivo
Rattus norvegicus = test: In vivo inhibition of CRAF in nude rat xenografted with human Calu6 cells harboring KRAS Q61K mutant assessed as reduction in tumor MEK phosphorylation at 150 mg/kg, po administered as single dose measured after 24 hrs by sandwich ELISA relative to control; type: functional; conditions: Calu-6, po
Procedure, shortened: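 Calu-6 (KRAS Q61K) xenograft-bearing nude rats were given a single oral dose of 15, 35, 75 or 150 mg/kg. Tumor and blood were sampled at 1, 4, 7, 24 and 48 h post-dose. Tumor pMEK was quantified by MSD immunoassay and expressed as percent pMEK. Free plasma exposure was determined in parallel.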

Calu-6 = test: Antitumor activity against human Calu6 cells harboring KRAS Q61K mutant xenografted in po dosed nude rat assessed as increase in tumor regression administered daily for 18 days starting from day 13 post tumor implantation and measured on day 31; type: functional, organism-based
Procedure, shortened: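 Nude rats bearing Calu-6 (KRAS Q61K) human NSCLC xenografts received vehicle or drug p.o. daily at 15, 35, 75 or 150 mg/kg. Dosing began 13 days after tumor implantation and ran to day 31, i.e. 18 days of treatment. Tumor volumes were read out as %T/C or % regression versus vehicle on day 31. Body weight was also tracked.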

[14] = Toxicity in human Calu6 cells harboring KRAS Q61K mutant xenografted nude rat assessed as mortality at 15 to 150 mg/kg, po administered daily for 18 days starting from day 13 post tumor implantation and measured during compound dosing; type: organism-based; conditions: in vivo, 432 h
Procedure, shortened: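 Nude rats bearing Calu-6 (KRAS Q61K) NSCLC xenografts were dosed orally once daily with vehicle or 15, 35, 75 or 150 mg/kg. Dosing ran from day 13 post-implant to day 31. Rats were monitored for mortality and signs of toxicity over the treatment period, alongside body weight.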

[15] = Cmax in nude rat xenografted with human Calu6 cells harboring KRAS Q61K mutant at 15 mg/kg, po administered daily for 18 days starting from day 13 post tumor implantation and measured on day 31; type: ADME, organism-based; set-up: dose 15 mg/kg, route oral; conditions: in vivo
Procedure, shortened: (§1)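 Nude rats carrying Calu-6 (KRAS Q61K) NSCLC xenografts were dosed p.o. once daily at 15, 35, 75 or 150 mg/kg from day 13 to day 31 after implant. Plasma was collected after the last dose and drug concentration was measured. AUC and Cmax were calculated per dose on day 31.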

[16] = AUC (0 to 24 hrs) in nude rat xenografted with human Calu6 cells harboring KRAS Q61K mutant at 35 mg/kg, po administered daily for 18 days starting from day 13 post tumor implantation and measured on day 31; type: ADME, organism-based; set-up: dose 35 mg/kg, time < 24 hr, route oral; conditions: in vivo; procedure, shortened: as §1
[17] = Dissociation constant, pKa of the compound; type: physicochemical
[18] = Stability of the compound in human plasma assessed as parent compound remaining measured after 3 hrs; type: ADME, cell-free; conditions: read-out: Stability
Procedure, shortened: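 Compound incubated in human plasma for 3 h; stability expressed as percent remaining intact.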

Cc1ccc(NC(=O)c2ccnc(C(F)(F)F)c2)cc1-c1cc(OCCO)nc(N2CCOCC2)c1 [NAPORAFENIB]
Papp B→A [1]: 19 ×10⁻⁶ cm/s
EC50 [2]: 160 nM
Activity [3]: > 99%
Kd [4]: 1.3 nM
Kd [5]: 3.6 nM
Kd [6]: 10 nM
Cmax [7]: 500 nM
AUC(0-inf) [8]: 4.3 µM·h
clearance [9]: 19 mL/min/kg
clearance [10]: 31 mL/min/kg
clearance [11]: 3.5 mL/min/kg
Vd [12]: 2.1 L/kg
T>IC50 [13]: 24 h
inhibition in vivo at 150 mg/kg (Rattus norvegicus): 70%
Activity (Calu-6): Dose-dependent effect
Activity [14]: Non-Toxic
Cmax [15]: 878 nM
AUC at 24 h [16]: 25.2 µM·h
pKa [17]: 3.86
remaining at 3 h [18]: > 90%
